Measurements of several laboratories.
Cell line: MCF7
Observed: cell growth or viability

SMILES	assay	conditions	IC50 [µM]
Cc1ccccc1NC(=O)C=Cc1ccc(O)c(O)c1	MTT		44.5
Cc1nc(N(C)c2ccc3c(c2)/C(=C/c2ccccc2Cl)C(=O)N3C)c2ccccc2n1	MTT		10.8
CC1CCC(C(C)C)C(OC(=O)C=Cc2ccc(O)c(O)c2)C1 (centres unmarked)	MTT		28.6
COc1cc2c3c(n(CCCNC(C)C)c(=O)c2cc1OC)-c1nc2c(cc1C3=O)OCO2		72 h	0.318
Nc1ccccc1OC(=O)C=Cc1ccc(O)c(O)c1	MTT		22.3
O=C(CCn1c(=O)ccc2ccccc21)N1CCOCC1	MTT	48 h	9.77
Cc1nc(Nc2ccc3c(c2)/C(=C/c2ccccc2)C(=O)N3Cc2ccccc2)c2ccccc2n1	MTT		11.6
Cc1ccc(-c2cc(-c3c(Cl)cccc3Cl)c3c(=O)n(C)c(=O)n(C)c3n2)cc1	MTT	48 h	6.41
COc1cc2c3c(n(CCCN4CCOCC4)c(=O)c2cc1OC)-c1nc2c(cc1C3=O)OCO2		72 h	0.936
Cc1nc2ccc(CN(C)c3ccc(C(=O)N[C@@H](CCC(=O)O)C(=O)O)s3)cc2c(=O)[nH]1	MTT	48 h	1.98
Cc1nc(Nc2ccc3c(c2)CC(=O)N3)c2ccccc2n1	MTT		31.3
CC(C)CS(=O)(=O)NCc1cccc(-c2ccc3c(NC(=O)CC4CC4)n[nH]c3c2)c1	ATP luminescence	48 h	42
COc1ccc(-c2cc(-c3ccccc3Cl)c3c(=O)[nH]c(=O)[nH]c3n2)cc1	MTT	48 h	17.5
Cc1nc(Nc2ccc3c(c2)C(C)(C)C(=O)N3C)c2ccccc2n1	MTT		36.3
COc1ccc(-c2cc(-c3c(OC)cccc3OC)c3c(=O)[nH]c(=O)[nH]c3n2)cc1	MTT	48 h	32.3
Cc1nc(NC(=O)N2CCC[C@H]2C(N)=O)sc1-c1ccnc(C(C)(C)C(F)(F)F)c1	MTT		1.89
COc1ccc(-c2cc(-c3ccccc3Cl)c3c(=O)n(C)c(=O)n(C)c3n2)cc1	MTT	48 h	21.5
COc1cc2c3c(n(CCCn4ccnc4)c(=O)c2cc1OC)-c1nc2c(cc1C3=O)OCO2		72 h	0.372
COc1ccc(-c2cc(-c3cc(OC)ccc3OC)c3c(=O)n(C)c(=O)n(C)c3n2)cc1	MTT	48 h	19.8
COc1cc2ncnc(Nc3ccc4c(c3)/C(=C/c3ccccc3)C(=O)N4C)c2cc1OC	MTT		7.84
